The values below come from ChEMBL document CHEMBL4321879, “Novel Class of Colony-Stimulating Factor 1 Receptor Kinase Inhibitors Based on an o-Aminopyridyl Alkynyl Scaffold as Potential Treatment for Inflammatory Disorders” (J Med Chem, 2020).

Data set [1] addresses Platelet-derived growth factor receptor beta (Homo sapiens) (UniProt P09619). The experiment in a line: Inhibition of recombinant human N-terminal His6-tagged PDGFRbeta (557 to end residues) expressed in baculovirus infected Sf21 insect cells at 1000 nM using poly (Glu, Tyr)4:1 as substrate measured after 1 hr by ELISA relative to control. In outline:
(§1)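 ELISA kinase assay: recombinant kinase added to wells precoated with poly(Glu,Tyr)4:1 and incubated with compound in reaction buffer containing 5 μM ATP, 37 °C for 1 h; wells then washed before antibody detection.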

In data set [2] the target is Focal adhesion kinase 1 (Homo sapiens) (UniProt Q05397). The data set can be described thus: Inhibition of recombinant human N-terminal His6-tagged FAK (411 to 686 residues) expressed in baculovirus infected Sf21 insect cells at 100 nM using poly (Glu, Tyr)4:1 as substrate measured after 1 hr by ELISA relative to control. The method, boiled down: (§2)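 Recombinant kinase was incubated with compound in reaction buffer containing 5 μM ATP, in wells precoated with poly(Glu,Tyr) 4:1, for 1 h at 37 °C. Phosphorylation was detected by ELISA.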

For data set [3], the target named is Macrophage colony-stimulating factor 1 receptor (Mus musculus) (UniProt P09581). The experiment in a line: Inhibition of CSF1R in CSF1-stimulated mouse RAW264.7 cells assessed as reduction in CSF1R phosphorylation preincubated for 6 hrs followed by CSF1 stimulation and measured after 20 mins by Western blot analysis. It counts as cell-based. In outline:
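RAW264.7 cells were plated in six-well plates overnight, treated with compound for 6 h, then stimulated with CSF-1 100 ng/mL for 20 min. Lysates were normalized by BCA, run on 10% SDS-PAGE, and blotted with antibodies to phospho-CSF1R (Tyr723), CSF1R, phospho-Akt (Ser473), Akt and actin.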
On the technique in general: In western blotting, separated proteins are transferred to a membrane and probed.

Data set [4] concerns the target Proto-oncogene tyrosine-protein kinase receptor Ret (Homo sapiens) (UniProt P07949). The data set can be described thus: Inhibition of recombinant human N-terminal GST-tagged RET (658 to end residues) expressed in baculovirus infected Sf21 insect cells at 1000 nM using poly (Glu, Tyr)4:1 as substrate measured after 1 hr by ELISA relative to control. In outline:
as §2

The target in data set [5] is T1, Fibroblast growth factor receptor 4 (Homo sapiens, UniProt P22455). The data set can be described thus: Inhibition of recombinant human N-terminal His6-tagged FGFR4 (442 to 755 residues) expressed in baculovirus infected Sf21 insect cells using poly (Glu, Tyr)4:1 as substrate measured after 1 hr by ELISA. The method, boiled down: as §1
Target sequence in this assay (P22455 whole entry, the tested form may be a part): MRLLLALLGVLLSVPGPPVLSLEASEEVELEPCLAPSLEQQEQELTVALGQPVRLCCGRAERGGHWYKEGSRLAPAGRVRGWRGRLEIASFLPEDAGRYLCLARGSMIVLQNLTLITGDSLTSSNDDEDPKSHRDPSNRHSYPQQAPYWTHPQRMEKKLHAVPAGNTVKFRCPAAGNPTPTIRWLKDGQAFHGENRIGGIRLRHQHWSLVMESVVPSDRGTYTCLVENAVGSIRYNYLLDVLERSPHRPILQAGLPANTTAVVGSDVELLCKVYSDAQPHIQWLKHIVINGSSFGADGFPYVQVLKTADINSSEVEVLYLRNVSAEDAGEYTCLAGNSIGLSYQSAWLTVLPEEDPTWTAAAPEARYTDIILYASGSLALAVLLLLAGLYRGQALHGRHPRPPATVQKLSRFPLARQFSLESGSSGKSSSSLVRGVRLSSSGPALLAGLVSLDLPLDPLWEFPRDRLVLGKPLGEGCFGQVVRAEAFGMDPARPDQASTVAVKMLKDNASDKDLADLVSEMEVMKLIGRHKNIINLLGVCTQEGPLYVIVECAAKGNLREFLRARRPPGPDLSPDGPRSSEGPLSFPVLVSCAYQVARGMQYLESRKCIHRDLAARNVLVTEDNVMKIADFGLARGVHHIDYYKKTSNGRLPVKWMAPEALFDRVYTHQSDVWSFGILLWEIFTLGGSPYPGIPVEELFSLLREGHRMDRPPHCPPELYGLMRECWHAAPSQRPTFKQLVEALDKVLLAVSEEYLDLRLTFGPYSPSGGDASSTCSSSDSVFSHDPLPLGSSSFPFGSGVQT
In data set [6] the target is Ephrin type-A receptor 2 (Homo sapiens) (UniProt P29317). The experiment in a line: Inhibition of recombinant human N-terminal His6-tagged EphA2 (596 to 900 residues) expressed in baculovirus infected Sf21 insect cells at 100 nM using poly (Glu, Tyr)4:1 as substrate measured after 1 hr by ELISA relative to control. The method, boiled down: as §2
The target of data set [7] is T1, Fibroblast growth factor receptor 4. The data set can be described thus: Inhibition of recombinant human N-terminal His6-tagged FGFR4 (442 to 755 residues) expressed in baculovirus infected Sf21 insect cells at 1000 nM using poly (Glu, Tyr)4:1 as substrate measured after 1 hr by ELISA relative to control. In outline: as §1
Target sequence in this assay (P22455 22-802 limits assumed): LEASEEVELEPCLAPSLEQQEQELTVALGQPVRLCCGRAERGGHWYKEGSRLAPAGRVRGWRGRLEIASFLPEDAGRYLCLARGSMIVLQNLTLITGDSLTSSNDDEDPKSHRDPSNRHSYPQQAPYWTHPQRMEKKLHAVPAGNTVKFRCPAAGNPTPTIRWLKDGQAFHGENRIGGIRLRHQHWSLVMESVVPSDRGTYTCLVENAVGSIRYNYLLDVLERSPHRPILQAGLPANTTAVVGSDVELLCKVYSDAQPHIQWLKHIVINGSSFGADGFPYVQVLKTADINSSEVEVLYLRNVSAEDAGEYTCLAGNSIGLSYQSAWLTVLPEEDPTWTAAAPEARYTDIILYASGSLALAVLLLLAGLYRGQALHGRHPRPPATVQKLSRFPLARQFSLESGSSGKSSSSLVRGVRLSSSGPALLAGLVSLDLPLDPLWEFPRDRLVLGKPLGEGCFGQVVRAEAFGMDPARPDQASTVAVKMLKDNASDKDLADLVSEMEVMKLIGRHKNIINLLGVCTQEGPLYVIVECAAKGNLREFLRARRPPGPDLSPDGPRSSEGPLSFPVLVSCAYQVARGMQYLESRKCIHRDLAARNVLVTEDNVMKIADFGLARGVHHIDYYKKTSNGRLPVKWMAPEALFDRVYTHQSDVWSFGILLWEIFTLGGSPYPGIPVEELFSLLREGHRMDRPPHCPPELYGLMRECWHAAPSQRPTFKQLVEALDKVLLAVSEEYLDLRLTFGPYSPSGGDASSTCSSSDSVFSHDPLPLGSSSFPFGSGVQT
A short description of data set [8]: Tmax in Sprague-Dawley rat at 5 mg/kg, po administered via gavage by LC-MS/MS analysis. In kind it is ADME, organism-based. The note with it: in vivo. The method, boiled down:
(§3)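 Male SD rats (200 ± 20 g), fasted 12 h, n = 3; oral gavage 5 mg/kg in DMSO/HPMC (5/95). Femoral vein blood at 15–1440 min; plasma precipitated with methanol plus internal standard, LC–MS/MS; noncompartmental analysis, Tmax observed directly, MRT = AUMC/AUC.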

Data set [9] has as its target Vascular endothelial growth factor receptor 2 (Homo sapiens) (UniProt P35968). The data set can be described thus: Inhibition of recombinant human VEGFR2 (D1-7) expressed in Spodoptera frugiperda insect cells at 100 nM using poly (Glu, Tyr)4:1 as substrate measured after 1 hr by ELISA relative to control. In outline:
as §1
A general note: In an ELISA, binding on a coated surface is turned into a signal by an enzyme label.

Data set [10] in a line: Elimination half life in Sprague-Dawley rat at 2 mg/kg, iv administered […] by LC-MS/MS analysis. In kind it is ADME, organism-based. To be noted: in vivo, read-out: beta t1/2 (converted). The method, boiled down: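 Male SD rats (200 ± 20 g) were fasted 12 h with free access to water, n = 3 per group. One group received 2 mg/kg iv in DMSO/EtOH/PEG300/saline (5/5/40/50). The other received 5 mg/kg by oral gavage in DMSO/HPMC (5/95). Femoral-vein plasma was taken at 15–1440 min, methanol-precipitated with internal standard, and measured by LC–MS/MS. Noncompartmental analysis; AUC by trapezoidal method.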

Data set [11] addresses FLT3 (Homo sapiens, UniProt P36888). The experiment in a line: Inhibition of recombinant human N-terminal GST-tagged FLT3 (564 to end residues) expressed in Sf21 insect cells at 1000 nM using poly (Glu, Tyr)4:1 as substrate measured after 1 hr by ELISA relative to control. To be noted: probe poly (Glu, Tyr)4:1. In outline:
as §2

Data set [12] can be described thus: MRT (infinity) in Sprague-Dawley rat at 5 mg/kg, po administered via gavage by LC-MS/MS analysis. In kind it is ADME, organism-based. To be noted: in vivo. In outline:
as §3

The target in data set [13] is Macrophage colony-stimulating factor 1 receptor (Homo sapiens, UniProt P07333). The data set can be described thus: Inhibition of recombinant CSF1R (unknown origin) using poly (Glu, Tyr)4:1 as substrate measured after 1 hr by ELISA.
Sequence of Macrophage colony-stimulating factor 1 receptor (P07333 whole entry): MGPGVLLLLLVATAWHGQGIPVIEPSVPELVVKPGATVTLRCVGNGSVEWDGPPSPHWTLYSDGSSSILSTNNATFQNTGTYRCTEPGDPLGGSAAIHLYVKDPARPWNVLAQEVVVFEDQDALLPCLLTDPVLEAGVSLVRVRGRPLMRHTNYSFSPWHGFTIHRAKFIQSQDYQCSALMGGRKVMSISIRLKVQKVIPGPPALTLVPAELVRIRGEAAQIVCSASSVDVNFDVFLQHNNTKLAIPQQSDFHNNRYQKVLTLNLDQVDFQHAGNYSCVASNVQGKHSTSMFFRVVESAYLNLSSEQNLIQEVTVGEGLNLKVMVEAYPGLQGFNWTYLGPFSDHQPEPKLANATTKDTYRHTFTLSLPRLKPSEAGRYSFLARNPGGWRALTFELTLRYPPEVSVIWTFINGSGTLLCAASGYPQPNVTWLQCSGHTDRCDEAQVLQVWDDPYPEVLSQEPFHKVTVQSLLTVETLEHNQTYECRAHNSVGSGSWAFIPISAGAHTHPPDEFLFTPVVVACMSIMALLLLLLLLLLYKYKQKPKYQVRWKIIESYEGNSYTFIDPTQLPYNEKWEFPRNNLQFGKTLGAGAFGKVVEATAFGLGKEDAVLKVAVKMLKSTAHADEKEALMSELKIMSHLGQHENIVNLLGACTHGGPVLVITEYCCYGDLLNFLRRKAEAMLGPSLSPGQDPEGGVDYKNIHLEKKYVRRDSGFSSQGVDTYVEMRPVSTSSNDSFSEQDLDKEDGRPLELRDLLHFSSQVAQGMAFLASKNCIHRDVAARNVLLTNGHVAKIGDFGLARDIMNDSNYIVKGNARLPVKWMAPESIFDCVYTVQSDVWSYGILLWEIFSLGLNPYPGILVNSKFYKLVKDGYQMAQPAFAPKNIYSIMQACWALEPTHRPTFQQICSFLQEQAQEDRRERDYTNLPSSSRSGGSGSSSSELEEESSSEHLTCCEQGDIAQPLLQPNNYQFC
In data set [14] the target is Tyrosine-protein kinase ABL1 (Homo sapiens) (UniProt P00519). The data set can be described thus: Inhibition of recombinant human N-terminal His6-tagged Abl (27 to end residues) expressed in baculovirus infected Sf21 insect cells at 10 nM using poly (Glu, Tyr)4:1 as substrate measured after 1 hr by ELISA relative to control. In outline: as §2
Data set [15] deals with Receptor tyrosine-protein kinase erbB-4 (Homo sapiens) (UniProt Q15303). The experiment in a line: Inhibition of recombinant human N-terminal His6-tagged Erbb4 (706 to 991 residues) expressed in baculovirus infected Sf21 insect cells at 1000 nM using poly (Glu, Tyr)4:1 as substrate measured after 1 hr by ELISA relative to control. The method, boiled down: as §2
Data set [16] concerns the target Tyrosine-protein kinase ITK/TSK (Homo sapiens) (UniProt Q08881). The experiment in a line: Inhibition of recombinant human N-terminal His6-tagged ITK (352 to 617 residues) expressed in baculovirus infected Sf21 insect cells at 100 nM using poly (Glu, Tyr)4:1 as substrate measured after 1 hr by ELISA relative to control. The method, boiled down: as §1
Data set [17] has as its target Proto-oncogene tyrosine-protein kinase Src (Homo sapiens) (UniProt P12931). The data set can be described thus: Inhibition of recombinant human full-length N-terminal His6-tagged Src expressed in Sf21 insect cells at 10 nM using poly (Glu, Tyr)4:1 as substrate measured after 1 hr by ELISA relative to control. The method, boiled down:
as §1

Data set [18] addresses Vascular endothelial growth factor receptor 3 (Homo sapiens) (UniProt P35916). The experiment in a line: Inhibition of recombinant VEGFR3 (unknown origin) at 1000 nM using poly (Glu, Tyr)4:1 as substrate measured after 1 hr by ELISA relative to control. The method, boiled down: as §2
Data set [19] deals with Fibroblast growth factor receptor 3 (Homo sapiens, UniProt P22607). The experiment in a line: Inhibition of recombinant human N-terminal His6-tagged FGFR3 (447 to 761 residues) expressed in baculovirus infected Sf21 insect cells at 1000 nM using poly (Glu, Tyr)4:1 as substrate measured after 1 hr by ELISA relative to control. The method, boiled down: as §2
Sequence of Fibroblast growth factor receptor 3 (P22607 23-806 limits assumed): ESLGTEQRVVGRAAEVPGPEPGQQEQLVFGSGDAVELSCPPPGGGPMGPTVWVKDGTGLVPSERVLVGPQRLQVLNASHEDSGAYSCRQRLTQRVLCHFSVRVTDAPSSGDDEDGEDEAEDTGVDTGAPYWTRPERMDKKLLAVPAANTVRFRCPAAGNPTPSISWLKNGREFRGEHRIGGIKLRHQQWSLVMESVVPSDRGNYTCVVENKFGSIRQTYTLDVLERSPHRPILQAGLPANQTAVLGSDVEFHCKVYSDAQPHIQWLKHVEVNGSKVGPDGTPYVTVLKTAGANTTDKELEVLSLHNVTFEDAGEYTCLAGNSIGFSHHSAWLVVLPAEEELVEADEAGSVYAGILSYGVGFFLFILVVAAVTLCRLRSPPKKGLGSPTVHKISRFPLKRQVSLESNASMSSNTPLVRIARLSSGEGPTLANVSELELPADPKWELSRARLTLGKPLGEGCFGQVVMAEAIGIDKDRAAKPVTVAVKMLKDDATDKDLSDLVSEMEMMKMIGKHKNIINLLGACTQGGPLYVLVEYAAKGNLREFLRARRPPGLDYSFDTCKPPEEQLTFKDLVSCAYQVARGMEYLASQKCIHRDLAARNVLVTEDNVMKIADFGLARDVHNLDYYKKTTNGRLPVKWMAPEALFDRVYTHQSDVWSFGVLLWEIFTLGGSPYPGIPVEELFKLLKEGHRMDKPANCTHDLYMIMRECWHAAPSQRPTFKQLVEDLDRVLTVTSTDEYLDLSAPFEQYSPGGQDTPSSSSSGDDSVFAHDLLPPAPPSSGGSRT

In general, inhibition refers to the share of the control response that was lost under treatment. What is called IC50 is the concentration needed to halve the response being measured. As usually defined, the Tmax is the time from dosing to the highest level. Usually MRT inf stands for the average time that molecules of a dose stay in the body.

Sequence of Proto-oncogene tyrosine-protein kinase Src (Homo sapiens) (P12931 2-536 limits assumed): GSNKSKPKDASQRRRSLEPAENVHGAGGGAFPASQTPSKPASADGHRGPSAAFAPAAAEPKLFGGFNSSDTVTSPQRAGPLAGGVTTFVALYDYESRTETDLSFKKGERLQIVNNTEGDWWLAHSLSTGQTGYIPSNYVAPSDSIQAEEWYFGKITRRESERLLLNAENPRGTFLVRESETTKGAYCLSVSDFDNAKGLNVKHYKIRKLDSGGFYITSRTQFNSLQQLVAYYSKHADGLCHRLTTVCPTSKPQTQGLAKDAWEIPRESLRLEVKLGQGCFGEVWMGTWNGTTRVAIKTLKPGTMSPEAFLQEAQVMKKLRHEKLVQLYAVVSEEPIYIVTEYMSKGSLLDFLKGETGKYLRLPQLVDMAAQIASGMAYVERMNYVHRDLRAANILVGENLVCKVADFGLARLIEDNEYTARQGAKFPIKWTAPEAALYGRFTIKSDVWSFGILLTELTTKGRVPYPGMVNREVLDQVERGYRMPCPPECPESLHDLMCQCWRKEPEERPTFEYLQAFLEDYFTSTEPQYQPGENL
Sequence of Proto-oncogene tyrosine-protein kinase receptor Ret (Homo sapiens) (P07949 whole entry): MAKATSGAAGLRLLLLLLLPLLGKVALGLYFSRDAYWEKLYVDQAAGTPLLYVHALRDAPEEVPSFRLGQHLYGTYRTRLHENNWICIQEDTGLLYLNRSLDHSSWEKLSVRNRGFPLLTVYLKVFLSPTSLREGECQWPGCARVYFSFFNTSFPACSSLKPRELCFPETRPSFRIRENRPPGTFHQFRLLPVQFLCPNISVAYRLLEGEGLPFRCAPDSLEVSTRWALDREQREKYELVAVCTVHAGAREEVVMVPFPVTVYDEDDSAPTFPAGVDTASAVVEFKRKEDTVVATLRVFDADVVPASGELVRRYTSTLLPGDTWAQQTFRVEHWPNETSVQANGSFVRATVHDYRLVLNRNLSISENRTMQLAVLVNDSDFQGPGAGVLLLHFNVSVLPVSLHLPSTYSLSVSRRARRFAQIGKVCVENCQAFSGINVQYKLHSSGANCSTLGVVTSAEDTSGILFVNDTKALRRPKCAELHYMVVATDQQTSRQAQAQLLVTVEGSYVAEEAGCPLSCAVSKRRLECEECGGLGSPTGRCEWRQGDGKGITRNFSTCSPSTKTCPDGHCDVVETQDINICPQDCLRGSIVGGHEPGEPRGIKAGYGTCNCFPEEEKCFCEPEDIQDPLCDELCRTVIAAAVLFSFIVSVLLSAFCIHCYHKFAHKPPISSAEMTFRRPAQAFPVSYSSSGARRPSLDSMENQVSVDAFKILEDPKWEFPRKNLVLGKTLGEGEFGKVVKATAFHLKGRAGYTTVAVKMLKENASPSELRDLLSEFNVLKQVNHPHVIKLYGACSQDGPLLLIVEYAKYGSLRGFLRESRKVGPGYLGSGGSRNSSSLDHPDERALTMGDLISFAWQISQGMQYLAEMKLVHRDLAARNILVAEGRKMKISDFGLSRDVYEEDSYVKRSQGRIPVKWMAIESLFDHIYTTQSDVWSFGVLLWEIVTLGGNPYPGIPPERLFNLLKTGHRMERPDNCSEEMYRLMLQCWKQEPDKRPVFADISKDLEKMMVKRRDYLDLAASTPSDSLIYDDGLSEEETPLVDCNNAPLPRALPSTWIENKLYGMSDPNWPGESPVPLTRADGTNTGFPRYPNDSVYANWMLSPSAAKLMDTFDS

Turning to `Cc1ccc(C(=O)Nc2ccc(Cl)cc2)cc1C#Cc1cc(-c2cnn(C)c2)cnc1N`, the inhibition was 87.9% in data set [1]; 14.7% in data set [2]; “Dose-dependent effect” in data set [3]; 96.6% in [4]; 31.4% in data set [6]; 7.4% in [7]. For the same molecule, the inhibition in [9] turned out to be 83.6%; in data set [14] it was 0%; in data set [15], 1.6%; in data set [16], 4.2%; in [17], 1.5%; in data set [18] it was 100%. In addition, the inhibition in data set [19] amounted to 2.3%. Further, the half-inhibitory concentration (IC50) was greater than 1000 nM in data set [5] and 0.7 nM in data set [13]. Also, the Tmax in [8] is 4 h. For the same molecule, the half-life in data set [10] was 200 min. In data set [11], the inhibition at 1 h, 1 µM amounted to 5.9%. In data set [12], this molecule displayed an MRT inf of 5.42 h.
